Screens as filed in PubChem BioAssay.
Most compounds without a hit are left out; they make up all but 3.2% or so of the library.
MEKK3 PB1 HTS: modulators (inhibitors or enhancers) of MEK5 binding to human MEKK3 PB1 domain | Q99759 | bead-based flow cytometry, Alexa488-MEK5 binding to MEKK3; actives lie on both sides; 0 = blocked by unlabeled MEK5, 100 = vehicle | 1.4% of 290,000 active | binding response (% of control), % at 10 µM;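 active means binding response more than 3 SD above or below the average of its plate-row segment, actives on both sides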;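 further: Alexa488 bead fluorescence after subtracting the streptavidin-only scavenger bead signal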
Apaf-1 inh: inhibitors of human Apaf-1 apoptosome | AID 489030 | reconstituted apoptosome caspase-3 activity, DEVD-Rh110 fluorescence | O14727 | inhibition, % at 20 µM | 0.71% of 330,000 active; active means inhibition of at least 40% at 20 µM;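 further: plate controls were DMSO wells for no effect and DEVD-CHO caspase inhibitor wells for full effect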
Target sequence (O14727 whole entry, looked up): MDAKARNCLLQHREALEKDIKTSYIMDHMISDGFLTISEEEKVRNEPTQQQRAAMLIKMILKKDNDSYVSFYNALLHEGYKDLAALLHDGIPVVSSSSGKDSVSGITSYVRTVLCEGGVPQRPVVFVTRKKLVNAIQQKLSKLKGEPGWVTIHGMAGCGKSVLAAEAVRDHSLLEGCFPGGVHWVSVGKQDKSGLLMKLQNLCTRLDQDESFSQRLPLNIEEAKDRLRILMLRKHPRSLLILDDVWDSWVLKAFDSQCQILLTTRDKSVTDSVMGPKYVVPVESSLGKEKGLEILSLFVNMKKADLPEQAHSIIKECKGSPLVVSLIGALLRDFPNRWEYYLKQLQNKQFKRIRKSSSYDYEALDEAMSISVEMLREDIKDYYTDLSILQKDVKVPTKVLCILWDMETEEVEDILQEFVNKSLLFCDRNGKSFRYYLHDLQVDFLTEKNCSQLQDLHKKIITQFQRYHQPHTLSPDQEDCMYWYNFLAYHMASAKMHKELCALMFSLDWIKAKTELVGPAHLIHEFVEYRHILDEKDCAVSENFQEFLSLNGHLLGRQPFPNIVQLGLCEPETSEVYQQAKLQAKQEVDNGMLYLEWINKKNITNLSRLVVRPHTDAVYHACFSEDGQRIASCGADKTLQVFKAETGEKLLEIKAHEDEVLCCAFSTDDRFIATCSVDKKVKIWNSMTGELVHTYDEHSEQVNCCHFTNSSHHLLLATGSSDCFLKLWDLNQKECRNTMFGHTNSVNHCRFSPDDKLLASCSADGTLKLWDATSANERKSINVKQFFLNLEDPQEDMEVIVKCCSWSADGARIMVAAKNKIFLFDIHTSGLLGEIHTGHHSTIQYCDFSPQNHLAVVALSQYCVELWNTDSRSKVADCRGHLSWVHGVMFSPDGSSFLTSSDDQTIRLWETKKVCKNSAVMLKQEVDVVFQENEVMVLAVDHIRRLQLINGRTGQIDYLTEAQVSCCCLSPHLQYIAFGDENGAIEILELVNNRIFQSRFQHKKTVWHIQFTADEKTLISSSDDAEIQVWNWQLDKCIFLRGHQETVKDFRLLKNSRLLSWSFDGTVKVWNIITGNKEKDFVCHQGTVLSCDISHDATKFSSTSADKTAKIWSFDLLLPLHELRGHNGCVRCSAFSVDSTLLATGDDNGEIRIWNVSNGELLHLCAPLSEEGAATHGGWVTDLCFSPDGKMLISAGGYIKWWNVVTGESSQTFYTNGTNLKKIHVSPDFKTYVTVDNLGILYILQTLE
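Material: reconstituted apoptosome with Apaf-1, cytochrome c, caspase-9, procaspase-3, dATP; medium: pH 7.5 Hepes buffer with CHAPS, BSA, DTT; also added: cytochrome c and DEVD-Rh110 substrate; timing: 30 min plus 50 min, RT; signal: Rh110 fluorescence intensity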
DSG3 Ab inh: human desmoglein-3 autoantibody binding inhibition. P32926. DSG3-coupled beads, scFv-anti-DSG3-GFP binding, flow cytometry; hits give low values. binding (percent of control), % at 10 µM. 0.48% of 310,000 active. AID 588358;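 active means binding more than 3 SD below its plate's average and above zero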;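 further: hits lower antibody fragment binding to DSG3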
MEKK2wt PB1 HTS: raises or lowers MEK5 binding to wildtype human MEKK2 PB1 domain; bead flow cytometry, Alexa488-MEK5 binding to MEKK2 WT; actives lie on both sides; 1.1% of 290,000 active; binding response (% of control), % at 10 µM; Q9Y2U5; in the data active means binding response below about 67% or above about 130%
MEKK2mut PB1 HTS: signal of MEK5 binding to mutant human MEKK2 PB1 domain | bead flow cytometry, Alexa488-MEK5 binding to MEKK2 mutant | percent response, % at 10 µM | 0.35% of 290,000 active; in the data active means percent response above about 24%, passing the limit was not always enough
UBC13 inh: inhibitors of human UBC13 polyubiquitin chain formation. P61088. TR-FRET. inhibition, % at 20 µM. 0.47% of 330,000 active. AID 485273; in the data active means inhibition above about 45%, passing the limit was not always enough
MEKK2wt confirm: raises or lowers MEK5 binding to wildtype human MEKK2, retest | 2.4% of 5,900 active | binding response (% of control), % at 10 µM | shares compounds with MEKK3 PB1 HTS | bead flow cytometry, Alexa488-MEK5 binding to MEKK2 WT; actives lie on both sides; in the data active means binding response below about 16% or above about 210%; inactive means in between
MEKK2mut-MEK5: signal of MEK5 binding to mutant human MEKK2, retest. shares compounds with MEKK3 PB1 HTS. bead flow cytometry, Alexa488-MEK5 binding to MEKK2 mutant. percent response, % at 10 µM. 2% of 5,900 active. AID 1893; in the data active means percent response mostly above about 71%, no sharp cut-off; inactive means mostly below about 38%;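 further: higher means compound restores mutant binding toward wildtype level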
MEKK3 confirm: confirmation of inhibitors of MEK5 binding to human MEKK3; shares compounds with MEKK3 PB1 HTS; bead flow cytometry, Alexa488-MEK5 binding to MEKK3; hits give low values; binding response (% of control), % at 10 µM; 1.8% of 5,900 active; AID 1894;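 active means binding response below 72% of control, or above a set upper limit, though filed actives all read lower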;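 further: 100% = DMSO only wells and 0% = binding blocked by excess unlabeled MEK5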
Starred values were filed as active, the others as inactive; . = no result given; [ ] = dose if it differs, or a comment.

SMILES	MEKK3 PB1 HTS	Apaf-1 inh	DSG3 Ab inh	MEKK2wt PB1 HTS	MEKK2mut PB1 HTS	UBC13 inh	MEKK2wt confirm	MEKK2mut-MEK5	MEKK3 confirm
CCC1=Nc2cc(C(=O)NCCCOC)ccc2Sc2ccccc21	125*	3	108	127	6	2	98	0	105
CC1=C(C(=O)N2CCOCC2)CC(CC(=O)NC(c2ccccc2)c2ccccc2)C(=O)N1Cc1ccc(F)cc1 (stereo not drawn)	.	.	99	.	.	.	.	.	.
Cc1ccc(S(=O)(=O)N2CCOCC2)cc1NS(=O)(=O)c1ccc(F)c(F)c1	.	-2	106	.	.	-1	.	.	.
CCc1ccccc1NC(=O)CN(C)C(=O)Cn1cnc2ccc(Cl)cc2c1=O	.	5	107	.	.	-9	.	.	.
CN1CCN(CCCNC(=O)c2ccc(/C=C3\Sc4ccccc4N(Cc4ccccc4F)C3=O)cc2)CC1	97	.	93	167*	36	.	190	62	110
COc1ccc(C)cc1Nc1n[n+](-c2ccccc2)c(-c2ccc(N(C)C)cc2)s1	105	38	180	142*	46*	33	155	34	109
N=C1/C(=C\c2ccc(SCc3ccccc3)o2)C(=O)N=C2SC(CC(=O)N3CCOCC3)=NN12	48*[inhibitor]	5	94	50	-12	3	94	-6	94
CC(=O)c1cccc(CN2CCC(C(=O)Nc3ccc(Oc4cccnc4)cc3)CC2)c1	105	14	101	121	10	2	.	.	.
C=CCN1C(=O)C(CC(=O)Nc2ccc(OCCC)cc2)N(CCCN2CCN(Cc3ccccc3)CC2)C1=S (stereo not drawn)	111	18	111	183*	42	9	148	22	110
Cc1c(Cl)c([N+](=O)[O-])nn1CCCC(=O)N(Cc1ccccc1)Cc1ccccc1	141*	22	92	108	0	11	88	-8	89
CC1=C[C@@H](C)[C@@H](c2ccccc2)OC1=O	78*[inhibitor]	-5	105	88	-6	3	102	14	105
COC(=O)CN1C(=O)N/C(=C/c2ccc(C)o2)C1=O	105	-9	101	108	6	-13	.	.	.
Cc1ccc(S(=O)(=O)/C(C#N)=C/c2c(N3CCN(Cc4ccccc4)CC3)nc3ccccn3c2=O)cc1	94	19	102	92	-4	-8	.	.	.
COc1ccc(CNC(=O)COC(=O)c2cc(C)nc3ccccc23)cc1	.	1	93	.	.	-2	.	.	.
Cc1cccc2cc(/C=N/Nc3ccc(C(=O)O)cc3)c(Cl)nc12	66*[inhibitor]	-2	104	67	-37	2	74	-13	79
Cc1nnc(Sc2cc(C(=O)NCCCN(C)Cc3ccccc3)c3ccccc3n2)s1	131*	-8	.	120	2	-3	116	13	101
CN(C)c1ccc(/C=N/NC(=O)c2ccc(NC(=O)c3ccccc3)cc2)cc1	73*[inhibitor]	-7	103	80	-37	2	99	0	99
COc1ccc(OC)c(C(=O)CC2OC(=O)c3ccccc32)c1 (stereo not drawn)	111	-1	.	110	5	0	.	.	.
CCOc1ccccc1N(CC(=O)NCCSc1ccccc1)S(C)(=O)=O	132*	1	81	119	1	3	103	0	107
Cc1ccccc1-c1n[nH]nc1C1=CC(=O)C[C@H](c2ccc(F)cc2)C1	.	.	115	.	.	.	.	.	.
C#CCOCCOCCOCCNc1nc(N2CCN(C(=O)[C@H](Cc3cc4ccccc4[nH]3)n3cc(C(N)CC(C)C)nn3)CC2)nc(N2CCN(C(=O)[C@H](CCC(=O)O)n3cc(C(N)[C@H](C)CC)nn3)CC2)n1 (stereo partly drawn)	100	1	106	108	4	-5	.	.	.
CCN1CCCC1CNc1ncnc2c1[nH]c1ccc(Cl)cc12 (stereo not drawn)	101	22	115	125	35*	19	119	4	90
O=C(CN1C(=O)CSCC1=O)Nc1ccc2c(c1)OCO2	136*	6	106	103	0	-7	100	2	104
CCc1cc2ccc(OC)cc2nc1SCC(=O)Nc1cc(C)on1	123*	-4	.	117	5	5	98	-1	103
COc1ccc(CNC(=S)Nc2cccc(C)c2C)cc1	78*[inhibitor]	15	106	82	-11	1	98	-1	101
SMILES	MEKK3 PB1 HTS	Apaf-1 inh	DSG3 Ab inh	MEKK2wt PB1 HTS	MEKK2mut PB1 HTS	UBC13 inh	MEKK2wt confirm	MEKK2mut-MEK5	MEKK3 confirm
Cc1nnc(SCC(=O)N(CCC#N)c2ccc3c(c2)OCCO3)s1	.	13	102	.	.	-7	.	.	.
FC(F)(F)c1ccc(-c2nnc(-c3ccccn3)c(-c3ccccn3)n2)nc1	61*[inhibitor]	1	113	66	-37	0	106	3	103
O=C(O)CSc1nnc(-c2cccc(S(=O)(=O)N3CCOCC3)c2)n1-c1ccc(F)cc1	.	15	102	.	.	-11	.	.	.
COc1cc(/C=N/n2cnnc2)ccc1OCCOc1ccccc1	91	5	.	93	-6	-3	.	.	.
CCOC(=O)c1cc(N)cc([N+](=O)[O-])c1	94	-8	101	96	-2	2	.	.	.
COc1cccc(NC(=O)CN(C)C(=O)c2cc3c(s2)CCC3)c1	.	15	.	.	.	-8	.	.	.
CCNC(=O)COC(=O)CNC(=O)c1cc(Cl)cc([N+](=O)[O-])c1	97	0	114	96	-1	0	.	.	.
COCCNC(=S)NN=C1CCCCCC1	4.0*[inhibitor]	.	103	7.0*[inhibitor]	-46	.	102	0	102
N#CCCSCc1ccc2oc(C(=O)O)cc2c1	2.0*[inhibitor]	-5	94	0.0*[inhibitor]	-45	-8	109	9	109
CC(=O)N1CCc2cc(S(=O)(=O)CCC(=O)N3CCc4ccccc4C3)ccc21	17*[inhibitor]	8	103	22*[inhibitor]	-12	-6	103	2	103
COc1ccc2nc(NC(=O)CNS(=O)(=O)c3cccs3)sc2c1	101	-7	120	89	-8	5	.	.	.
Cc1cc(N2CCN(C)CC2)nc2ccc(NC(=S)NCc3cccs3)cc12	110	-2	107	141*	21	28	124	15	104
Cc1cccc2sc(N(CCCN(C)C)C(=O)c3nc4ccccc4s3)nc12	67*[inhibitor]	3	118	83	-3	25	158	42	100
